For orientation: AC50 means the midpoint of the concentration-response curve, whichever way the signal moves.

Values joined by “and” are separate entries in the source; they are usually repeats but may differ in a detail not shown here. Identical values can stand only once. Active and inactive are the calls of the source.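 How the source made its calls: active means luminescence drop whose fitted half-maximal dose is at or below twice the top valid tested dose; inconclusive means flat fit with 30 to 70% inhibition, or poor fit; inactive means the rest, including signal rises.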

Test [1] deals with SK-MEL-5 TRPM1-promoter luciferase reporter, 24 h. Nature of the test: TRPM1 promoter luciferase signal reduction, dose response, MITF inhibitor project, cell-based, SK-MEL-5, dry powder samples, set 3 (AID 624259). A digest of the protocol:
(§1)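 System: SK-MEL-5 melanoma line with stable TRPM1 promoter–luciferase reporter | Timing: 24 h compound exposure at 37 °C | Detection: SteadyGlo luminescence | Read-out basis: Loss of TRPM1 reporter luminescence | Control set: Parthenolide as positive (inhibition) control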

Assay in test [2]: as above
To be noted: SK-MEL-5 TRPM1-promoter luciferase reporter, 24 h; at 35 µM (top of the series). A digest of the protocol: as §1
On the technique in general: A reporter such as luciferase makes a cellular process visible.

With `O=C(NC1=C(c2ccc(OC(F)(F)F)cc2)C(=O)c2ccccc2C1=O)c1ccc(Br)cc1`, in test [1], the AC50 is 35.1 µM.
Still for that read-out and setting: with `CN1CCN(C2=C(NS(=O)(=O)c3cccs3)C(=O)c3ccccc3C2=O)CC1` the figure was 2.69 µM; with `Cc1nc2ccccc2n1/N=C/c1ccc([N+](=O)[O-])s1`, 3.29 µM.
Same read-out and setting: with `COc1ccc(C2=C(NC(=O)c3cccc(Cl)c3)C(=O)c3ccccc3C2=O)cc1` the figure was 33.5 µM.
Same read-out and setting: for `O=C1C(NS(=O)(=O)c2ccc(Br)cc2)=C(N2CCCCC2)C(=O)c2ccccc21` the value was 20.1 µM; for `O=C(NC1=C(c2ccc(OC(F)(F)F)cc2)C(=O)c2ccccc2C1=O)c1ccco1`, 31.1 µM.
`COc1ccc(C2=C(NC(=O)c3ccccc3OC)C(=O)c3ccccc3C2=O)cc1`: the activity change, negative = inhibition in test [2] is 14.6% (inactive).
Regarding `O=C(NC1=C(c2ccccc2)C(=O)c2ccccc2C1=O)c1ccccc1`, the AC50 in test [1] is 10.5 µM.
On the same count and under the same terms, for `CC(=O)NC1=C(c2ccc(Cl)cc2)C(=O)c2ccccc2C1=O` the value was 8 µM; for `O=C(NC1=C(c2ccccc2)C(=O)c2ccccc2C1=O)c1ccc(Br)cc1`, 18.1 µM.
Turning to `C=CCNC1=C(NCC=C)C(=O)c2ccccc2C1=O`, the activity change, negative = inhibition in test [2] was -10.6% (inactive).
Regarding `CCN1CCN(C2=C(NC(=O)c3ccccc3)C(=O)c3ccccc3C2=O)CC1`, the AC50 in test [1] is 1.27 µM.
The same measure, in the same setting: for `C=C1C(=O)OC2C1CC/C(C)=C\CCC1(C)OC21` (stereo not given) the value was 7.5 µM; for `C=CCNC1=C(N2CCN(C)CC2)C(=O)c2ccccc2C1=O`, 7.93 µM.
Still for that read-out and setting: for `C=CCNC1=C(N2CCCCC2)C(=O)c2ccccc2C1=O` the value was 0.722 µM.
The same measure, in the same setting: with `O=C1C(Nc2ccccc2)=C(N2CCOCC2)C(=O)c2ccccc21` the figure was 8.43 µM; with `O=C(CNc1cccc2ccccc12)N/N=C/c1ccc([N+](=O)[O-])o1`, 3.08 µM; with `CN1CCN(C2=C(NS(=O)(=O)c3ccc(Br)cc3)C(=O)c3ccccc3C2=O)CC1`, 2.07 µM.
In the case of `O=C(NC1=C(c2ccccc2)C(=O)c2ccccc2C1=O)c1ccco1`, the AC50 in test [1] is 9.91 µM.
Same read-out and setting: for `O=C(NC1=C(N2CCOCC2)C(=O)c2ccccc2C1=O)c1ccccc1` the value was 11.1 µM.
Take `COc1ccc(C(=O)NC2=C(c3ccc(OC(F)(F)F)cc3)C(=O)c3ccccc3C2=O)cc1`: in test [2], the activity change, negative = inhibition is -7.11% (inactive).
In the case of `C=CCNC1=C(NS(=O)(=O)c2ccc(Br)cc2)C(=O)c2ccccc2C1=O`, the AC50 in test [1] was 22.9 µM.
Same read-out and setting: for `COc1ccc(C2=C(NC(=O)c3ccc(Cl)cc3)C(=O)c3ccccc3C2=O)cc1` the value was 33.6 µM.
With `CCN1CCN(C2=C(NS(=O)(=O)c3ccc(Br)cc3)C(=O)c3ccccc3C2=O)CC1`, the AC50 in test [1] is 12.6 µM.
On to `C=CCNC1=C(NCCCN2CCOCC2)C(=O)c2ccccc2C1=O`, for which, in test [1], the half-maximal activity concentration (AC50) is 8.83 µM.
For the compound `O=C(NC1=C(Cl)C(=O)c2ccccc2C1=O)c1ccccc1`, in test [1], the concentration at half-maximal activity (AC50) is 1.1 µM.
Same read-out and setting: with `COc1ccc(C(=O)NC2=C(c3ccc(OC)cc3)C(=O)c3ccccc3C2=O)cc1` the figure was 11.9 µM; with `O=C(NC1=C(c2ccc(OC(F)(F)F)cc2)C(=O)c2ccccc2C1=O)c1ccccc1`, 31.3 µM.
Regarding `COc1ccc(C2=C(NC(=O)c3ccc(OC)cc3-c3cccc(OC)c3)C(=O)c3ccccc3C2=O)cc1`, in test [2], the activity change, negative = inhibition is 25.2% (inactive).
For the compound `O=C(NC1=C(c2ccc(Oc3ccccc3)cc2)C(=O)c2ccccc2C1=O)c1ccccc1`, in test [2], the activity change, negative = inhibition was 17.5% (inactive).
In the case of `O=C1C(NS(=O)(=O)c2cccs2)=C(N2CCOCC2)C(=O)c2ccccc21`, the AC50 in test [1] was 14.9 µM.
Still for that read-out and setting: for `Cc1ccc(C(=O)NC2=C(c3ccccc3)C(=O)c3ccccc3C2=O)o1` the value was 9.24 µM.
For `COc1ccc(C2=C(NC(C)=O)C(=O)c3ccccc3C2=O)cc1`, the AC50 in test [1] was 6.89 µM.
Same read-out and setting: with `O=C(NC1=C(N2CCSCC2)C(=O)c2ccccc2C1=O)c1ccccc1` the figure was 5.8 µM.
Still for that read-out and setting: with `C=CCNC1=C(N2CCOCC2)C(=O)c2ccccc2C1=O` the figure was 3.46 µM; with `CC(=O)NC1=C(c2ccc(Oc3ccccc3)cc2)C(=O)c2ccccc2C1=O`, 28.1 µM; with `COc1ccc(S(=O)(=O)N(C(C)=O)c2ccc(OC(C)=O)c3ccccc23)cc1[N+](=O)[O-]`, 11.5 µM.
On the same count and under the same terms, for `O=C(NC1=C(c2ccc(OC(F)(F)F)cc2)C(=O)c2ccccc2C1=O)c1ccccc1F` the value was 34.7 µM; for `CN1CCN(C2=C(NC(=O)c3ccccc3)C(=O)c3ccccc3C2=O)CC1`, 1.13 µM.
Consider `CC(=O)NC1=C(c2cccc(Cl)c2)C(=O)c2ccccc2C1=O`, for which the AC50 in test [1] is 7.59 µM.
Same read-out and setting: for `NC1=C(c2ccccc2)C(=O)c2ccccc2C1=O` the value was 14.5 µM; for `COc1ccc(C2=C(NC(=O)c3ccccc3Cl)C(=O)c3ccccc3C2=O)cc1`, 11.8 µM.
Still for that read-out and setting: with `Cc1ccc(C(=O)NC2=C(c3ccc(OC(F)(F)F)cc3)C(=O)c3ccccc3C2=O)o1` the figure was 27.5 µM; with `CC1CCN(CC(CS(=O)(=O)c2ccc([N+](=O)[O-])cc2)N2CCC(C)CC2)CC1` (stereo not given), 14.2 µM.
The same measure, in the same setting: for `CCN1CCN(C2=C(NS(=O)(=O)c3cccs3)C(=O)c3ccccc3C2=O)CC1` the value was 6.16 µM; for `O=C1C(NS(=O)(=O)c2ccc(Br)cc2)=C(N2CCOCC2)C(=O)c2ccccc21`, 13.2 µM.
As to `COc1ccc(C(=O)NC2=C(c3ccccc3)C(=O)c3ccccc3C2=O)cc1`, the AC50 in test [1] is 14.7 µM.
Same read-out and setting: for `C=CCNC1=C(NCCN(CC)CC)C(=O)c2ccccc2C1=O` the value was 3.05 µM; for `COc1cccc(C2=C(NC(=O)c3ccccc3)C(=O)c3ccccc3C2=O)c1`, 32 µM; for `CCN1c2ccccc2NC2N=C(OC)C(c3ccccc3)C21` (stereo not given), 4.27 µM.
The same measure, in the same setting: with `O=C1C(NS(=O)(=O)c2ccc(Br)cc2)=C(N2CCSCC2)C(=O)c2ccccc21` the figure was 35.5 µM; with `CC(=O)NC1=C(c2ccccc2)C(=O)c2ccccc2C1=O`, 8.08 µM; with `C=CCNC1=C(Cl)C(=O)c2ccccc2C1=O`, 4.57 µM and 4.74 µM.
Still for that read-out and setting: for `CC(=O)NC1=C(c2ccc3c(c2)oc2ccccc23)C(=O)c2ccccc2C1=O` the value was 5.89 µM; for `COc1ccc(C2=C(NC(=O)c3cccc(OC)c3)C(=O)c3ccccc3C2=O)cc1`, 17.5 µM; for `COc1cccc(-c2cc(C(=O)NC3=C(Cl)C(=O)c4ccccc4C3=O)ccc2OC)c1`, 10.4 µM.
Take `C=CCNC1=C(N2CCN(CC)CC2)C(=O)c2ccccc2C1=O`: in test [1], the AC50 is 11.3 µM.
Still for that read-out and setting: for `C=CCNC1=C(N2CCSCC2)C(=O)c2ccccc2C1=O` the value was 3.98 µM.
On the same count and under the same terms, with `C=CCNC1=C(NCCCN(CC)CC)C(=O)c2ccccc2C1=O` the figure was 5.77 µM.
For the compound `COc1ccc(C2=C(NC(=O)c3ccc4ccccc4c3)C(=O)c3ccccc3C2=O)cc1`, in test [2], the activity change, negative = inhibition was 24.2% (inactive).

(Values after PubChem BioAssay AID624259 (Broad Institute, 2012).)
